In ChEMBL document CHEMBL2439973, “Discovery of VU0409106: A negative allosteric modulator of mGlu5 with activity in a mouse model of anxiety” (Bioorg Med Chem Lett, 2013):
Active and inactive are the calls of the source.

Columns and labels:
[1] = biological target: Cysteinyl leukotriene receptor 1 (Homo sapiens) (UniProt Q9Y271); test: Displacement of [3H]-LTD4 from human recombinant leukotriene cysteinyl CysLT1 receptor expressed in CHO-K1 cells at 10 uM relative to control; format: cell-based
How it was run: (§1)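 Tested once at 10 μM in a commercial radioligand binding panel of 68 GPCRs, ion channels, kinases and transporters. Activity is given as displacement of each radioligand relative to control.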

[2] = biological target: D(2) dopamine receptor (Homo sapiens) (UniProt P14416); test: Displacement of [3H]-Spiperone from human recombinant dopamine D2S receptor expressed in CHO cells at 10 uM relative to control; format: cell-based
[3] = biological target: L-type calcium channel, benzothiazepine binding site (Rattus norvegicus, UniProt P22002+P27732+Q02485); test: Displacement of [3H]-Diltiazem from L-Type calcium channel benzothiazepine binding site in rat brain at 10 uM relative to control; format: tissue-based; conditions: probe [3H]-Diltiazem
Rattus norvegicus = species: Rattus norvegicus; test: Displacement of [125I]-Omega-Conotoxin GVIA from N-type calcium channel in rat frontal brain at 10 uM relative to control; how it was run: as §1
[4] = biological target: Endothelin receptor type B (Homo sapiens) (UniProt P24530); test: Displacement of [125I]-Endothelin-1 from human recombinant ETB receptor expressed in CHO-K1 cells at 10 uM relative to control; format: cell-based; how it was run: as §1
[5] = biological target: Muscarinic acetylcholine receptor M2 (Homo sapiens) (UniProt P08172); test: Displacement of [3H]-N-Methylscopolamine from human recombinant muscarinic M2 receptor expressed in CHO-K1 cells at 10 uM relative to control; format: cell-based; how it was run: as §1
Mus musculus = species: Mus musculus; test: Displacement of [3H]-PDBu from phorbol ester receptor in mouse brain at 10 uM relative to control; format: tissue-based; how it was run: as §1
[6] = biological target: Histamine H1 receptor (Homo sapiens) (UniProt P35367); test: Displacement of [3H]-Pyrilamine from human recombinant histamine H1 receptor expressed in CHO-K1 cells at 10 uM relative to control; format: cell-based
[7] = biological target: B2 bradykinin receptor (Homo sapiens) (UniProt P30411); test: Displacement of [3H]-Bradykinin from human recombinant bradykinin B2 receptor expressed in rat Chem-1 cells at 10 uM relative to control; format: cell-based; how it was run: as §1
[8] = biological target: Alpha-1D adrenergic receptor (Homo sapiens) (UniProt P25100); test: Displacement of [3H]-Prazosin from human recombinant adrenergic alpha1D receptor expressed in HEK293 cells at 10 uM relative to control; format: cell-based
Plasma = test: Cmax in CD-1 mouse plasma at 10 mg/kg, ip by LC-MS/MS analysis; format: ADME, organism-based; parameters: dose 10 mg/kg, route intraperitoneal; conditions: in vivo
[9] = Cmax in CD-1 mouse brain at 10 mg/kg, ip by LC-MS/MS analysis; format: ADME, organism-based; parameters: dose 10 mg/kg, route intraperitoneal
[10] = biological target: Metabotropic glutamate receptor 2 (Rattus norvegicus) (UniProt P31421); test: Allosteric modulation of rat mGlu2 receptor expressed in HEK293 cells coexpressing G protein-activated inward rectifier potassium channel assessed as effect on glutamate-induced thallium flux at 10 uM; format: cell-based
[11] = biological target: Acetylcholine receptor subunit alpha (Homo sapiens) (UniProt P02708); test: Displacement of [125I]-alpha-Bungarotoxin from nicotinic acetylcholine alpha1 receptor bungarotoxin binding site in human RD cells at 10 uM relative to control; format: cell-based; how it was run: as §1
[12] = biological target: Alpha-2A adrenergic receptor (Homo sapiens) (UniProt P08913); test: Displacement of [3H]-Rauwolscine from human recombinant adrenergic alpha2A receptor expressed in CHO-K1 cells at 10 uM relative to control; format: cell-based
[13] = biological target: Muscarinic acetylcholine receptor M1 (Homo sapiens) (UniProt P11229); test: Displacement of [3H]-N-Methylscopolamine from human recombinant muscarinic M1 receptor expressed in CHO-K1 cells at 10 uM relative to control; format: cell-based; how it was run: as §1
Chain of Muscarinic acetylcholine receptor M1 (Homo sapiens) (P11229 whole entry): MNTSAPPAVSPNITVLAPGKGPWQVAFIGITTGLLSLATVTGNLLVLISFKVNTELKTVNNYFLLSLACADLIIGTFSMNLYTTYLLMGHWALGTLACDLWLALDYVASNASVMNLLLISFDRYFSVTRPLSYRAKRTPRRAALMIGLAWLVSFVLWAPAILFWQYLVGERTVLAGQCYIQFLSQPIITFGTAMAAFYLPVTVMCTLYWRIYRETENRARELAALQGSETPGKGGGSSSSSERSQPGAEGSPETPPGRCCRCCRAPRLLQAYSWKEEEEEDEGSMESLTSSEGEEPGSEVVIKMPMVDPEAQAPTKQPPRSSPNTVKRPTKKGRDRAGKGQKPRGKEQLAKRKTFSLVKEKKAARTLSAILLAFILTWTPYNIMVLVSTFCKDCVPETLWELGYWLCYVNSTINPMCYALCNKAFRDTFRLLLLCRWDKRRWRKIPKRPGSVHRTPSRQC

Chain of Alpha-2A adrenergic receptor (Homo sapiens) (P08913 whole entry): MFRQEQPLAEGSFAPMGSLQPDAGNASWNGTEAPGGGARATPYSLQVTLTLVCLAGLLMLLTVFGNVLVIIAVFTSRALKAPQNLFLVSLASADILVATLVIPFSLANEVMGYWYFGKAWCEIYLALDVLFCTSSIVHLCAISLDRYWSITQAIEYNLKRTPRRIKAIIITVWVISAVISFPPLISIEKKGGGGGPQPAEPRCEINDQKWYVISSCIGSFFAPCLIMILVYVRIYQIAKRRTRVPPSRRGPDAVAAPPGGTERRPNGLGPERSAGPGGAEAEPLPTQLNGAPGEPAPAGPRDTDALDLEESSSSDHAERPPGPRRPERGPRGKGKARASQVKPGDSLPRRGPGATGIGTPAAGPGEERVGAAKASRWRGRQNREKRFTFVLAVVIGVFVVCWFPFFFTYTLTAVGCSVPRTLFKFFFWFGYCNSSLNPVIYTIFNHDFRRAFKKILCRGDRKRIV
Chain of Histamine H1 receptor (Homo sapiens) (P35367 whole entry): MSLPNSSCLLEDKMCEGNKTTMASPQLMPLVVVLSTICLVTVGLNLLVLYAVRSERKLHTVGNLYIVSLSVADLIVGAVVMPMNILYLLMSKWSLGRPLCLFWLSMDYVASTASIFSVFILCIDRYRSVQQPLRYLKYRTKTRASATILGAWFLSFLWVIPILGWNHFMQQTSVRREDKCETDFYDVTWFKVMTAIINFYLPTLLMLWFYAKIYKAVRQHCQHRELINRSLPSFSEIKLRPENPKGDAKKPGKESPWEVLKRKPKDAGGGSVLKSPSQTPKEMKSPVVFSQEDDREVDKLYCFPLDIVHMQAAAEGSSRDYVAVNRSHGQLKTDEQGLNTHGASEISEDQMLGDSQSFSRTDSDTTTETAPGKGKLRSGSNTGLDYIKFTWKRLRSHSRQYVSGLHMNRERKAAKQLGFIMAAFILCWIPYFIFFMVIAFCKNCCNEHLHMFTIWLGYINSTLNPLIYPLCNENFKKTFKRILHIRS
Chain of Acetylcholine receptor subunit alpha (Homo sapiens) (P02708 whole entry): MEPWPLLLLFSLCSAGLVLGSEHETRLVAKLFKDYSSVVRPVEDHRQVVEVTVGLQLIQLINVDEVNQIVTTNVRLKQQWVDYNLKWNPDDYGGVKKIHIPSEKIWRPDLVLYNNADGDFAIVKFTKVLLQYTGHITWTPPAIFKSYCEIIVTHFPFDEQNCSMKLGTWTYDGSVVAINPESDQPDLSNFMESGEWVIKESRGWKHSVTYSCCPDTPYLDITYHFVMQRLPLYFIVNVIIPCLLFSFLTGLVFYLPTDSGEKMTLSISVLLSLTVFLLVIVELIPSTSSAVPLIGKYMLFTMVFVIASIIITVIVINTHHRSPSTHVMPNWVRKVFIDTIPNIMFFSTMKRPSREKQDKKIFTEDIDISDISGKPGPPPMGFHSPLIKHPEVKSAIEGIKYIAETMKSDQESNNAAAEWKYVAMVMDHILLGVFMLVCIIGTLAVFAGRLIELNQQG
Chain of Alpha-1D adrenergic receptor (Homo sapiens) (P25100 whole entry): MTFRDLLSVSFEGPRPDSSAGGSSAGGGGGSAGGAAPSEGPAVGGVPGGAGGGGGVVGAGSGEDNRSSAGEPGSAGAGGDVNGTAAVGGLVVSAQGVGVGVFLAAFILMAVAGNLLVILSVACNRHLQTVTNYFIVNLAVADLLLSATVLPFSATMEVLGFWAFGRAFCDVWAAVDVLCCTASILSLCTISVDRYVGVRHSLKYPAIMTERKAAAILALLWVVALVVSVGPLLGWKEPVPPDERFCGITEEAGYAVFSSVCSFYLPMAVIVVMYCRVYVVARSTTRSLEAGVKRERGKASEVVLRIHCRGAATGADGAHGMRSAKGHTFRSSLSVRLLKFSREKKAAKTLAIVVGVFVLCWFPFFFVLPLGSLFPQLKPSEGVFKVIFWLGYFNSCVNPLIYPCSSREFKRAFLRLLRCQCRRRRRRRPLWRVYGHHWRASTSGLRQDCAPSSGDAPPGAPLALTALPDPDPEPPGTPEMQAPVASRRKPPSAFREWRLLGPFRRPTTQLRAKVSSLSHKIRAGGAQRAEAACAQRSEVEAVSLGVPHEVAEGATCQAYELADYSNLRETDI
Chain of D(2) dopamine receptor (Homo sapiens) (P14416 whole entry): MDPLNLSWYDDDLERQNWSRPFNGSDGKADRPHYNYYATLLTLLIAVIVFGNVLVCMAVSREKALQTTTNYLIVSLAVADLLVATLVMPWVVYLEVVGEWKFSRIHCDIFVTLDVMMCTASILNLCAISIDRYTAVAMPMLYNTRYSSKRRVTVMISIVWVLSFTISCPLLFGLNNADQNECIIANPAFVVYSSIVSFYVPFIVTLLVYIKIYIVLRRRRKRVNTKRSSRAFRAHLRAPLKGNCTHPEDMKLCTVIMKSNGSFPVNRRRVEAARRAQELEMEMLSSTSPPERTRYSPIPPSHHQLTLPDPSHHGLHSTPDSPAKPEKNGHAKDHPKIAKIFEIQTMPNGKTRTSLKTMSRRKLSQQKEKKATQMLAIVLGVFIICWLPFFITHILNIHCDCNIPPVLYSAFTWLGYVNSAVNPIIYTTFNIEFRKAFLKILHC
Chain of Endothelin receptor type B (Homo sapiens) (P24530 whole entry): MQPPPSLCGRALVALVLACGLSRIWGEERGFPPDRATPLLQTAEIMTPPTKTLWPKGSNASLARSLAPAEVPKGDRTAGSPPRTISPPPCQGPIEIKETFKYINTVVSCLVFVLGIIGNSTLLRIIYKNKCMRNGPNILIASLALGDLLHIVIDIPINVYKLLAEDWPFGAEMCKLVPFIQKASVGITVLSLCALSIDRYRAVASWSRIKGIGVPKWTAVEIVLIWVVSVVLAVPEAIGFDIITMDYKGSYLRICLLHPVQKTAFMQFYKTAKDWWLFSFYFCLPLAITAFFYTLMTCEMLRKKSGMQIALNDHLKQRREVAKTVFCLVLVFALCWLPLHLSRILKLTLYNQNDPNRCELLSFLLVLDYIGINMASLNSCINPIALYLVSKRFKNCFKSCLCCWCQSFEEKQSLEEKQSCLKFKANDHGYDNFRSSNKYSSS
Chain of Cysteinyl leukotriene receptor 1 (Homo sapiens) (Q9Y271 whole entry): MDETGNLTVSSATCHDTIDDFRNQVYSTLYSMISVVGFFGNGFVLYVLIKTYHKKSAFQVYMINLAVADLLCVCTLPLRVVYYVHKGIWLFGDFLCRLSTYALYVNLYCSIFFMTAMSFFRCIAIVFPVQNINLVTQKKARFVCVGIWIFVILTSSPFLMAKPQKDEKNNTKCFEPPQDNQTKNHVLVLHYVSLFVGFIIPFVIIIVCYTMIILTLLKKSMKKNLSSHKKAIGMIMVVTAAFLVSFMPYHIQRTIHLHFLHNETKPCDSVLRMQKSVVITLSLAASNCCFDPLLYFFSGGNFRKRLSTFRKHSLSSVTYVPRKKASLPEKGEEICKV
Chain of Metabotropic glutamate receptor 2 (Rattus norvegicus) (P31421 19-872 limits assumed): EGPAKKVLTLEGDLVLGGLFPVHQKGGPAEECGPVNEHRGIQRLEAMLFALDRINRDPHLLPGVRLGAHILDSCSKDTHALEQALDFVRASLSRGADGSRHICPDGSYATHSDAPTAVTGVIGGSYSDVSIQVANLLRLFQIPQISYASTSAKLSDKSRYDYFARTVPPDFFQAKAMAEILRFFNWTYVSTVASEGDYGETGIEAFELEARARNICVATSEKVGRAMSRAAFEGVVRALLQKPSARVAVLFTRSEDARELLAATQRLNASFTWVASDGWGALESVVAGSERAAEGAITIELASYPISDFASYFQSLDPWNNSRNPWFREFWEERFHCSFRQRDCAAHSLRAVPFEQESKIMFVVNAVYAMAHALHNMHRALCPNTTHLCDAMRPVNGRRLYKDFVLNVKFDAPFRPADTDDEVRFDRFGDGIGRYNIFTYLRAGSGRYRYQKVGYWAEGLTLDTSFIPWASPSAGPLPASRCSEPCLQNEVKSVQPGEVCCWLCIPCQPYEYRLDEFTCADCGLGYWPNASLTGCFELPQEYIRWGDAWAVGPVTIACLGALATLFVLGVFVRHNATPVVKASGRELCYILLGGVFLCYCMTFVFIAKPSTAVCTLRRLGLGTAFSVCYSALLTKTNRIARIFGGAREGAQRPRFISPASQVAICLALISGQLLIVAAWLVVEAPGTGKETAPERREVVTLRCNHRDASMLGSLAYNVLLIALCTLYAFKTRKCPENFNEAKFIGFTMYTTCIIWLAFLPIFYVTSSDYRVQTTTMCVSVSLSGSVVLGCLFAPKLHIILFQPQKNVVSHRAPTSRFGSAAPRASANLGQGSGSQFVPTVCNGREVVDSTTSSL
Chain of B2 bradykinin receptor (Homo sapiens) (P30411 whole entry): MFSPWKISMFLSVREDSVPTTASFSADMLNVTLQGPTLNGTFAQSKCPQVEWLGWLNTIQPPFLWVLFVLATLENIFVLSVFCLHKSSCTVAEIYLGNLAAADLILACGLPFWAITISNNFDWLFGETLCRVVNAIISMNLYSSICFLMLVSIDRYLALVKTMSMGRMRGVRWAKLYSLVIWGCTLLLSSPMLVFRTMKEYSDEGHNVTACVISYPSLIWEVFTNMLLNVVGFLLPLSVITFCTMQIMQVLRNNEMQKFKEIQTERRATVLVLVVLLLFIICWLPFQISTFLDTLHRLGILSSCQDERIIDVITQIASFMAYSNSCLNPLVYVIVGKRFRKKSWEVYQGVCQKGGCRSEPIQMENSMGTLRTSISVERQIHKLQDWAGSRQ

Cc1csc(NC(=O)c2cc(F)cc(Oc3cncnc3)c2)n1
1350 ng/g: Cmax [9]
1450 ng/mL: Cmax (Plasma)
> 35%: inhibition [1] | inhibition [2] | inhibition at 10 µM [3] | inhibition (Rattus norvegicus) | inhibition [4] | inhibition [5] | inhibition (Mus musculus) | inhibition [6] | inhibition [7] | inhibition [8] | inhibition [11] | inhibition [12] | inhibition [13]
inactive: Activity [10]
